Measurements from ChEMBL document CHEMBL2396604, “Synthesis and structure activity relationship of tetrahydroisoquinoline-based potentiators of GluN2C and GluN2D containing N-methyl-D-aspartate receptors” (J Med Chem, 2013).

Tests used:
[1] = biological target: Glutamate NMDA receptor; Grin1/Grin2c (Rattus norvegicus, UniProt P35439+Q00961); experiment: Activity at rat recombinant GluN1/GluN2C receptor assessed as potentiation of glycine/glutamate-induced activation by two-electrode voltage clamp technique; type: protein-complex assay
[2] = biological target: Nicotinic acetylcholine receptor alpha9/alpha10 (Rattus norvegicus) (UniProt P43144+Q9JLB5); experiment: Activity at rat recombinant alpha9alpha10 nAChR expressed in Xenopus oocytes assessed as effect on acetylcholine-induced response at 3 uM by two-electrode voltage clamp technique relative to control; type: cell-based; settings: Oocyte
In short: (§1)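 Two-electrode voltage clamp of Xenopus oocytes injected with 1–5 ng cRNA and kept in Barth's solution at 15°C for 2–5 days. Oocytes were perfused with 90 mM NaCl, 1.0 KCl, 0.5 BaCl2, 0.005 EDTA, 10 HEPES, pH 7.4, 23°C, and held at -40 mV. Compound was co-applied at 3 µM with agonist from 20 mM DMSO stocks, final DMSO 0.05–0.5%.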

[3] = biological target: D(1B) dopamine receptor (Homo sapiens) (UniProt P21918); experiment: Inhibition of dopamine D5 receptor (unknown origin) at 5 uM by psychoactive drug screening programme assay
In short: (§2)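 Radioligand binding screen run by PDSP. Displacement of ligand binding was measured with test compound at 5 µM, n=4 per target.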

[4] = biological target: Sodium-dependent serotonin transporter (Homo sapiens) (UniProt P31645); experiment: Inhibition of serotonin transporter (unknown origin) at 5 uM by psychoactive drug screening programme assay
Sequence of Sodium-dependent serotonin transporter (Homo sapiens) (P31645 whole entry, looked up): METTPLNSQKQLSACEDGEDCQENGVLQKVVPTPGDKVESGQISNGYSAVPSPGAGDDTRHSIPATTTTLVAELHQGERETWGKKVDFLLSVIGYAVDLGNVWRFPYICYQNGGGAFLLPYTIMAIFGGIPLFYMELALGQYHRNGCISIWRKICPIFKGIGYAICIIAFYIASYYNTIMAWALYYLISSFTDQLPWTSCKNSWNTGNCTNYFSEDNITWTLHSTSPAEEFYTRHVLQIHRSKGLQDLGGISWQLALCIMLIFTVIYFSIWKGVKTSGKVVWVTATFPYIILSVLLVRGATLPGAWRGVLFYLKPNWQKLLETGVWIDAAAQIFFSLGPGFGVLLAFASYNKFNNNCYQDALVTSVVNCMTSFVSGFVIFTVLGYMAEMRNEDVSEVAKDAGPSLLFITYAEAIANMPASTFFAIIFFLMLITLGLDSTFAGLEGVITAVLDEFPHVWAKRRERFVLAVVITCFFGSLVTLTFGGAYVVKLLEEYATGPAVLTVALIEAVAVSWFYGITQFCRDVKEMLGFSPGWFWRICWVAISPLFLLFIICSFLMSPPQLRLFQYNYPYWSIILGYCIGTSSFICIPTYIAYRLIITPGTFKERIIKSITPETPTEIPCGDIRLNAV

[5] = biological target: Ionotropic glutamate receptor NMDA 1/2D (Rattus norvegicus, UniProt P35439+Q62645); experiment: Activity at rat recombinant GluN1/GluN2D receptor assessed as potentiation of glycine/glutamate-induced activation by two-electrode voltage clamp technique; type: protein-complex assay
[6] = biological target: Glycine receptor subunit alpha-1 (Rattus norvegicus) (UniProt P07727); experiment: Activity at rat recombinant glycine alpha1 receptor expressed in Xenopus oocytes assessed as effect on glycine-induced activation at 3 uM by two-electrode voltage clamp technique relative to control; type: cell-based; settings: Oocyte; in short: as §1
[7] = biological target: 5-hydroxytryptamine receptor 3A (Homo sapiens) (UniProt P46098); experiment: Inhibition of serotonin 5-HT3 receptor (unknown origin) at 5 uM by psychoactive drug screening programme assay
Sequence of 5-hydroxytryptamine receptor 3A (Homo sapiens) (P46098 whole entry): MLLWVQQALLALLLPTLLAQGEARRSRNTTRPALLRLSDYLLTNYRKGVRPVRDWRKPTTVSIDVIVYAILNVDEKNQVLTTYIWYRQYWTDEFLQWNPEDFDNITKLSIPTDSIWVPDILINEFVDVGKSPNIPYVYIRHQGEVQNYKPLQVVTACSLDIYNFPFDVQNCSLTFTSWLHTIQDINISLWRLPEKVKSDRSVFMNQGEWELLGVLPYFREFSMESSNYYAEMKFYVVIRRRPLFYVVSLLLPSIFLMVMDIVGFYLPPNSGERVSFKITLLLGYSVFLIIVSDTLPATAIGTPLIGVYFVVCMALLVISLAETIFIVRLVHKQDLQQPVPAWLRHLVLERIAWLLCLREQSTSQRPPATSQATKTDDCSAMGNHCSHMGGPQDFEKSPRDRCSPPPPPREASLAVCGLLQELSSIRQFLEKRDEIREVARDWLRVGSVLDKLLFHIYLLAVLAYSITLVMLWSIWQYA

[8] = biological target: Glutamate NMDA receptor; Grin1/Grin2c (Rattus norvegicus) (UniProt P35439+Q00961); experiment: Activity at rat recombinant GluN1/GluN2C receptor expressed in Xenopus oocytes assessesed as effect of glycine/glutamate-induced response at 3 uM by two-electrode voltage clamp technique relative to control; type: cell-based; settings: Oocyte; in short: as §1
[9] = biological target: Neuronal acetylcholine receptor; alpha4/beta2 (Homo sapiens) (UniProt P17787+P43681); experiment: Activity at human recombinant alpha4beta2 nAChR expressed in Xenopus oocytes assessed as effect on acetylcholine-induced activation at 3 uM by two-electrode voltage clamp technique relative to control; type: cell-based; settings: Oocyte; in short: as §1
[10] = biological target: D(3) dopamine receptor (Homo sapiens) (UniProt P35462); experiment: Inhibition of dopamine D3 receptor (unknown origin) at 5 uM by psychoactive drug screening programme assay; in short: as §2
[11] = biological target: Histamine H3 receptor (Homo sapiens) (UniProt Q9Y5N1); experiment: Inhibition of H3 histamine receptor (unknown origin) at 5 uM by psychoactive drug screening programme assay; in short: as §2
Sequence of Histamine H3 receptor (Homo sapiens) (Q9Y5N1 whole entry): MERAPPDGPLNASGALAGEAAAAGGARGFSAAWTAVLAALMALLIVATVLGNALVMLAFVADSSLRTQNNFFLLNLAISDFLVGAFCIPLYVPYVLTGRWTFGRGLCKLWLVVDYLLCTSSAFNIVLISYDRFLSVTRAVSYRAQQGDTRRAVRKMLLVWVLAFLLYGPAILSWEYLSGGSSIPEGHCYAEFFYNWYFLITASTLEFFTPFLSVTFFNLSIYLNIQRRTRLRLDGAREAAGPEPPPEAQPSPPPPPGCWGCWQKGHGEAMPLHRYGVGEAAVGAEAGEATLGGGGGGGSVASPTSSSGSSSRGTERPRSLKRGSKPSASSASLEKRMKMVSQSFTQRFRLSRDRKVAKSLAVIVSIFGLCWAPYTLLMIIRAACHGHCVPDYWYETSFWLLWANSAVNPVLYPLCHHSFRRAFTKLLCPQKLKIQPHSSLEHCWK

Oocyte = experiment: Activity at mouse recombinant alpha1beta1gammadelta nAChR expressed in Xenopus oocytes assessed as effect on acetylcholine-induced activation at 3 uM by two-electrode voltage clamp technique relative to control; type: cell-based; in short: as §1
[12] = biological target: Ionotropic glutamate receptor NMDA 1/2D (Rattus norvegicus) (UniProt P35439+Q62645); experiment: Activity at rat recombinant GluN1/GluN2D receptor expressed in Xenopus oocytes assessesed as effect of glycine/glutamate-induced response at 3 uM by two-electrode voltage clamp technique relative to control; type: cell-based; settings: Oocyte; in short: as §1
[13] = biological target: Gamma-aminobutyric acid receptor subunit rho-1 (Homo sapiens) (UniProt P24046); experiment: Activity at human recombinant GABA(C) receptor expressed in Xenopus oocytes assessed as effect on GABA-induced activation at 3 uM by two-electrode voltage clamp technique relative to control; type: cell-based; settings: Oocyte; in short: as §1
Sequence of Gamma-aminobutyric acid receptor subunit rho-1 (Homo sapiens) (P24046 whole entry): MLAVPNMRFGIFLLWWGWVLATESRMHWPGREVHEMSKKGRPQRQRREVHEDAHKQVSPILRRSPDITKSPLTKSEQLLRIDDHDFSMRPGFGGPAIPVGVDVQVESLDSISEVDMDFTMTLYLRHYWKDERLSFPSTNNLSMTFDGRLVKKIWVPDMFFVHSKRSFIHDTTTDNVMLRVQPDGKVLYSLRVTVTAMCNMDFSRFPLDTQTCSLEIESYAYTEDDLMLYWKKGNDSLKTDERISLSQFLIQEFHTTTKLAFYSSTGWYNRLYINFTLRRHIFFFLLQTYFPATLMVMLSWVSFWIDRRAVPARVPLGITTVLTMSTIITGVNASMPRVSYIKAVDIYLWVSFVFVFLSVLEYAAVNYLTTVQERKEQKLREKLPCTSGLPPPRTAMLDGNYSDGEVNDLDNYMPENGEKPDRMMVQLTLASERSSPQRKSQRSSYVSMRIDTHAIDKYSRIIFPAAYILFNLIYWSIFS

[14] = biological target: D(1A) dopamine receptor (Homo sapiens) (UniProt P21728); experiment: Inhibition of dopamine D1 receptor (unknown origin) at 5 uM by psychoactive drug screening programme assay; in short: as §2
[15] = biological target: Alpha-1B adrenergic receptor (Homo sapiens) (UniProt P35368); experiment: Inhibition of adrenergic alpha1B receptor (unknown origin) at 5 uM by psychoactive drug screening programme assay; in short: as §2
[16] = biological target: Alpha-1A adrenergic receptor (Homo sapiens) (UniProt P35348); experiment: Inhibition of adrenergic alpha1A receptor (unknown origin) at 5 uM by psychoactive drug screening programme assay; in short: as §2
[17] = biological target: P2X purinoceptor 2 (Homo sapiens) (UniProt Q9UBL9); experiment: Activity at human recombinant purinergic P2X2 receptor expressed in Xenopus oocytes assessed as effect on ATP-induced activation at 3 uM by two-electrode voltage clamp technique relative to control; type: cell-based; settings: Oocyte; in short: as §1
[18] = biological target: Alpha-2A adrenergic receptor (Homo sapiens) (UniProt P08913); experiment: Inhibition of adrenergic alpha2A receptor (unknown origin) at 5 uM by psychoactive drug screening programme assay; in short: as §2
[19] = biological target: 5-hydroxytryptamine receptor 2C (Homo sapiens) (UniProt P28335); experiment: Inhibition of serotonin 5-HT2C receptor (unknown origin) at 5 uM by psychoactive drug screening programme assay; in short: as §2
Sequence of 5-hydroxytryptamine receptor 2C (Homo sapiens) (P28335 whole entry): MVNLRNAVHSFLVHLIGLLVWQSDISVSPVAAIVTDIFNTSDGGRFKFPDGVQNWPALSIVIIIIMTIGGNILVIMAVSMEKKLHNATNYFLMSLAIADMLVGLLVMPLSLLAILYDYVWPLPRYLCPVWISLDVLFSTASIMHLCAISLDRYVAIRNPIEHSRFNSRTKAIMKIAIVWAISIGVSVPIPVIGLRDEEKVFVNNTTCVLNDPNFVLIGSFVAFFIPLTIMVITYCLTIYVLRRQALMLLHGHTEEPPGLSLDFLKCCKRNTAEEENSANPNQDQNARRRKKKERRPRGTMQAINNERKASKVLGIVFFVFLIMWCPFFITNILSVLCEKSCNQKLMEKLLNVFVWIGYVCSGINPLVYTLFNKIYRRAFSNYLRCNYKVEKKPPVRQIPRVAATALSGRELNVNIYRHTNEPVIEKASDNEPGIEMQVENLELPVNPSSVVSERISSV

[20] = biological target: 5-hydroxytryptamine receptor 1A (Homo sapiens) (UniProt P08908); experiment: Inhibition of serotonin 5-HT1A receptor (unknown origin) at 5 uM by psychoactive drug screening programme assay; in short: as §2
[21] = biological target: Neuronal acetylcholine receptor subunit alpha-7 (Homo sapiens) (UniProt P36544); experiment: Activity at human recombinant alpha7 nAChR expressed in Xenopus oocytes assessed as effect on acetylcholine-induced activation at 3 uM by two-electrode voltage clamp technique relative to control; type: cell-based; settings: Oocyte; in short: as §1
Sequence of Neuronal acetylcholine receptor subunit alpha-7 (Homo sapiens) (P36544 whole entry): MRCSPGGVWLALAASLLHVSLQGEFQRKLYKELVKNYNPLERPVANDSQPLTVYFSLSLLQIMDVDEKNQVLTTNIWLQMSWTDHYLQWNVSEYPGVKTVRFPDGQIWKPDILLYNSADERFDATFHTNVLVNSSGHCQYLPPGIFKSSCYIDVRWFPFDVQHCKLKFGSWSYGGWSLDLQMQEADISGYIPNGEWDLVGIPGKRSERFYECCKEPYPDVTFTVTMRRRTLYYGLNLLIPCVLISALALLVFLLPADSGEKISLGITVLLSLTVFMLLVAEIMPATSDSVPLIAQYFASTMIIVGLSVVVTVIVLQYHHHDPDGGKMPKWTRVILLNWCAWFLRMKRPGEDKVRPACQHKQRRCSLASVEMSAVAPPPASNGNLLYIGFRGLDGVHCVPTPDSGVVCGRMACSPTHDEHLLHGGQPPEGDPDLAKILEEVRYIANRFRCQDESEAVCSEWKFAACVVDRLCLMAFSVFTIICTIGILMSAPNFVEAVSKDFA

[22] = biological target: Alpha-2B adrenergic receptor (Homo sapiens) (UniProt P18089); experiment: Inhibition of adrenergic alpha2B receptor (unknown origin) at 5 uM by psychoactive drug screening programme assay; in short: as §2
Sequence of Alpha-2B adrenergic receptor (Homo sapiens) (P18089 whole entry): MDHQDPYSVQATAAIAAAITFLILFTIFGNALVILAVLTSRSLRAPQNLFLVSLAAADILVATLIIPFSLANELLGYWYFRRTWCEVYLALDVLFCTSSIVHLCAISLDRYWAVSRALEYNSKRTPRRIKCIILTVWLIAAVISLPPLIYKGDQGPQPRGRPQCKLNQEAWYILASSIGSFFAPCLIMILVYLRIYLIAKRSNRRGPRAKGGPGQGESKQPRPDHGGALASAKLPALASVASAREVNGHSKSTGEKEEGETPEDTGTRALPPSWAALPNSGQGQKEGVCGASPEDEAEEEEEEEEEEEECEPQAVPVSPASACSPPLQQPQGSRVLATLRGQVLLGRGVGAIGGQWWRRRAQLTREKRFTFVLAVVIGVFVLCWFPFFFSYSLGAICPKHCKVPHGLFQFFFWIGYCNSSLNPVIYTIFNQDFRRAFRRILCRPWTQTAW

[23] = biological target: Glutamate receptor ionotropic, kainate 1 (Rattus norvegicus) (UniProt P22756); experiment: Activity at rat recombinant GluK1 receptor expressed in Xenopus oocytes assessed as effect on glutamate-induced response at 3 uM by two-electrode voltage clamp technique relative to control; type: cell-based; settings: Oocyte; in short: as §1
Sequence of Glutamate receptor ionotropic, kainate 1 (Rattus norvegicus) (P22756 whole entry): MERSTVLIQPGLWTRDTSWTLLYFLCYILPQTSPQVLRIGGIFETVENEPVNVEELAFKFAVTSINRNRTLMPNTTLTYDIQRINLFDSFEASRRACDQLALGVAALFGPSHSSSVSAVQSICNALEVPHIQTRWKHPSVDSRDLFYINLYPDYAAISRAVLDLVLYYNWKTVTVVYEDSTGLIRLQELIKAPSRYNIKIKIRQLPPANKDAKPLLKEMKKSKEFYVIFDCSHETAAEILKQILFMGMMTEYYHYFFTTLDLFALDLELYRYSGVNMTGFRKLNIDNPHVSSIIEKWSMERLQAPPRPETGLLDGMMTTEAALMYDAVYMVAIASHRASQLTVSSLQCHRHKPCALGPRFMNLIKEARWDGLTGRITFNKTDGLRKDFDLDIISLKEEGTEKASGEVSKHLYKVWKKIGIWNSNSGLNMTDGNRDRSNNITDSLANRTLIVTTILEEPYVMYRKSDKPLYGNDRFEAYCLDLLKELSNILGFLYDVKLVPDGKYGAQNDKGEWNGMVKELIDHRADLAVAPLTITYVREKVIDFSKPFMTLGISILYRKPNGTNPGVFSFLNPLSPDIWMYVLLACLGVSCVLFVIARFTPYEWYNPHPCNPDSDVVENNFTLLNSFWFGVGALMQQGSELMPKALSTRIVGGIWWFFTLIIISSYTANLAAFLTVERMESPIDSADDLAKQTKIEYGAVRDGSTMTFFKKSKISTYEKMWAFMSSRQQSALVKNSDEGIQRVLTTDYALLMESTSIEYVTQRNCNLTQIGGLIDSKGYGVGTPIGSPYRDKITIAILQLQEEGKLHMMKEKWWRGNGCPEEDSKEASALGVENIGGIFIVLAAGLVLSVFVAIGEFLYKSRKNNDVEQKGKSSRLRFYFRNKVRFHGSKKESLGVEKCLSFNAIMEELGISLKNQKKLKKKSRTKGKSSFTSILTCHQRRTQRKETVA

[24] = biological target: Muscarinic acetylcholine receptor M3 (Homo sapiens) (UniProt P20309); experiment: Inhibition of M3 receptor (unknown origin) at 5 uM by psychoactive drug screening programme assay; in short: as §2
[25] = biological target: 5-hydroxytryptamine receptor 1D (Homo sapiens) (UniProt P28221); experiment: Inhibition of serotonin 5-HT1D receptor (unknown origin) at 5 uM by psychoactive drug screening programme assay; in short: as §2
[26] = biological target: Sodium-dependent noradrenaline transporter (Homo sapiens) (UniProt P23975); experiment: Inhibition of norepinephrine transporter (unknown origin) at 5 uM by psychoactive drug screening programme assay; in short: as §2
[27] = biological target: Beta-2 adrenergic receptor (Homo sapiens) (UniProt P07550); experiment: Inhibition of adrenergic beta2 receptor (unknown origin) at 5 uM by psychoactive drug screening programme assay; in short: as §2
Sequence of Beta-2 adrenergic receptor (Homo sapiens) (P07550 whole entry, looked up): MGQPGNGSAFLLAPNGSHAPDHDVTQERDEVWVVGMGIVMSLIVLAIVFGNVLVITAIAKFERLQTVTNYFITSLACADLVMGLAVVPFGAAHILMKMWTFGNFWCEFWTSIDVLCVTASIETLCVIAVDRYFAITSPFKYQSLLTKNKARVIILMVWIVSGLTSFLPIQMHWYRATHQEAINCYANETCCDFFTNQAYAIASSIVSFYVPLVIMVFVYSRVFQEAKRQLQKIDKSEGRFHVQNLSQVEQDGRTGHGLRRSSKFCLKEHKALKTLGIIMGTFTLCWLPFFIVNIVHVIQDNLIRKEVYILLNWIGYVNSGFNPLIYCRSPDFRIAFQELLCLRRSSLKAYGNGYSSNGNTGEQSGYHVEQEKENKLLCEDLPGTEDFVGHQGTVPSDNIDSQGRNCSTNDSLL

[28] = biological target: D(2) dopamine receptor (Homo sapiens) (UniProt P14416); experiment: Inhibition of dopamine D2 receptor (unknown origin) at 5 uM by psychoactive drug screening programme assay; in short: as §2

In the case of `COc1ccc(OCC2c3ccc(OCc4ccccc4)cc3CCN2C(=O)c2cccc(Br)c2)cc1` (centres undefined), the EC50 [1] is reported as 300 nM, the Activity [2] is reported as 92% and the inhibition [3] is reported as less than 50%. For the same compound, the inhibition [4] was less than 50%, the EC50 [5] was 300 nM and the Activity [6] was 91%. For the same compound, the inhibition [7] was less than 50%, the Activity [8] was 247% and the Activity [9] was 91%. The inhibition [10] was less than 50%, the inhibition [11] was less than 50% and the Activity (Oocyte) was 105%. The Activity [12] was 213%, the Activity [13] was 99% and the inhibition [14] was less than 50%. The inhibition [15] was less than 50%, the inhibition [16] was less than 50% and the Activity [17] was 94%. It also gave an inhibition [18] of less than 50%, an inhibition [19] of less than 50% and an inhibition [20] of less than 50%. It also gave an Activity [21] of 90%, an inhibition [22] of less than 50% and an Activity [23] of 101%. The inhibition [24] was less than 50%, the inhibition [25] was less than 50% and the inhibition [26] was less than 50%. For the same compound, the inhibition [27] was less than 50% and the inhibition [28] was less than 50%.
